Where only a bound is given, the exact number is not on record here.

In data set [1] the test system is A549. The data set can be described thus: Growth inhibition of human A549 cells after 48 hrs by MTS assay. The conditions noted are these: A549, 48 h. The format is functional, cell-based. The gist of the method:
(§1)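 Seeded at 5 × 10³ cells/well in F12K (A549) or RPMI 1640 (NCI-H23) with 10% FBS, 37 °C, 5% CO₂, 3 h, then exposed 48 h to compounds at final 100–0.2 µM (10 mM DMSO stocks, 1% DMSO constant). MTS reagent added and incubated at 37 °C. Formazan from metabolically active cells measured, growth relative to untreated control, IC50 derived.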
In general terms: Tetrazolium assays rely on reduction of a dye to a coloured formazan, in cell work by metabolically active cells.

Data set [2] deals with NCI-H23. The data set can be described thus: Growth inhibition of human NCI-H23 cells after 48 hrs by MTS assay. The format is functional, cell-based. The conditions noted are these: NCI-H23, 48 h. The gist of the method: as §1
For data set [3], the system named is A549. The data set can be described thus: Antiproliferative activity against human A549 cells after 48 hrs by BrdU assay. In kind it is functional, cell-based. The conditions noted are these: A549, 48 h. The gist of the method:
(§2)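 Seeded at 5 × 10³ cells/well in RPMI 1640 + 10% FBS, 37 °C, 5% CO₂, 3 h. Compounds from 10 mM DMSO stocks, final 100–0.2 µM with 1% DMSO, 48 h. BrdU (final 10 µM) added for 3 h, then cells fixed and DNA denatured 30 min rt, ELISA absorbance read. DNA synthesis reduction relative to untreated cells, IC50 by curve fit.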
(Incorporation of labelled thymidine or its analogues reports DNA synthesis.)

For data set [4], the system named is NCI-H23. The data set can be described thus: Antiproliferative activity against human NCI-H23 cells after 48 hrs by BrdU assay. The conditions noted are these: NCI-H23, 48 h. In kind it is functional, cell-based. In a few lines:
as §2

Data set [5] in a line: Solubility of the compound in DMSO. The format is physicochemical.

As to `O=C(N/N=C/c1cccc(O)c1O)c1cc(-c2ccc(Cl)cc2)nn1Cc1ccc(Cl)nc1`, the IC50 is 5.2 µM with A549 [1] (read-out: IC50); 5.25 µM in the data set with A549 [1] (read-out: pIC50 (converted)); 3.35 µM with NCI-H23 [2]; 0.7 µM in the data set with A549 [3]; 0.57 µM with NCI-H23 [4].

Take `CC(C)(C)c1ccc(Cn2nc(-c3ccc(Cl)cc3)cc2C(=O)N/N=C/c2cccc(O)c2O)cc1`: the IC50 with A549 [1] (read-out: IC50) is 7.8 µM; with A549 [1] (read-out: pIC50 (converted)) it was 7.76 µM; in the data set with NCI-H23 [2] it was 3.91 µM; in the data set with A549 [3], 0.4 µM; in the data set on NCI-H23 [4] it was 0.3 µM.

For `O=C(N/N=C/c1ccc(F)cc1F)c1cc(-c2ccc(Cl)cc2)nn1Cc1ccc(Cl)nc1`, the IC50 is 16 µM with A549 [1] (read-out: IC50); 15.8 µM in the data set with A549 [1] (read-out: pIC50 (converted)); 13.5 µM in the data set on NCI-H23 [2]; 9.05 µM in the data set on A549 [3]; 7.86 µM in the data set with NCI-H23 [4].

Turning to `CC(C)(C)c1ccc(Cn2nc(-c3ccc(Cl)cc3)cc2C(=O)N/N=C/c2ccc(F)cc2F)cc1`, the IC50 is more than 100 µM in the data set with A549 [1] (read-out: IC50); more than 100 µM in the data set with A549 [1] (read-out: pIC50 (converted)); more than 100 µM in the data set on NCI-H23 [2]; more than 100 µM in the data set on A549 [3]; 21.9 µM in the data set with NCI-H23 [4].

`N#Cc1ccc(/C=N/NC(=O)c2cc(-c3ccc(Cl)cc3)nn2Cc2ccc(Cl)nc2)cc1`: the solubility result in data set [5] is “Insoluble”. The IC50 in the data set on A549 [1] (read-out: IC50), with A549 [1] (read-out: pIC50 (converted)), in the data set with NCI-H23 [2], with A549 [3] and in the data set with NCI-H23 [4] was more than 100 µM throughout.

Turning to `N=C(NO)c1cc(-c2ccc(Cl)cc2)nn1Cc1ccc(Cl)nc1`, the IC50 with A549 [1] (read-out: IC50) was 50.5 µM; in the data set with A549 [1] (read-out: pIC50 (converted)), 50.1 µM; in the data set on NCI-H23 [2], 44.4 µM; with A549 [3] it was 38.3 µM; in the data set on NCI-H23 [4], 27.9 µM.

With `CC(C)(C)c1ccc(Cn2nc(-c3ccc(Cl)cc3)cc2C(=N)NO)cc1`, the IC50 in the data set on A549 [1] (read-out: IC50) was 17.7 µM; in the data set on A549 [1] (read-out: pIC50 (converted)), 17.8 µM; in the data set on NCI-H23 [2] it was 16.5 µM; in the data set with A549 [3], 17 µM; in the data set with NCI-H23 [4], 12.3 µM.

With `CC(C)(C)c1ccc(Cn2nc(-c3ccc(Cl)cc3)cc2/C(N)=N/OC(=O)c2cccc(O)c2O)cc1`, the IC50 is 83.2 µM in the data set with A549 [1] (read-out: IC50); 83.2 µM in the data set with A549 [1] (read-out: pIC50 (converted)); 21.9 µM in the data set on NCI-H23 [2]; 26.8 µM in the data set on A549 [3]; 15.6 µM in the data set on NCI-H23 [4].

With `CC(C)(C)c1ccc(Cn2nc(-c3ccc(Cl)cc3)cc2-c2noc(-c3cccc(O)c3O)n2)cc1`, the IC50 in the data set with A549 [1] (read-out: IC50) is more than 100 µM; in the data set with A549 [1] (read-out: pIC50 (converted)) it was more than 100 µM; in the data set with NCI-H23 [2], more than 100 µM; in the data set on A549 [3] it was 1.54 µM; with NCI-H23 [4], 0.36 µM.

Turning to `O=C(N/N=C/c1ccccc1O)c1cc(-c2ccc(Cl)cc2)nn1Cc1ccc(Cl)nc1`, the IC50 in the data set on NCI-H23 [2] was determined as 3.04 µM; in the data set with NCI-H23 [4], 0.27 µM.

The values are drawn from ChEMBL document CHEMBL1955800, “Synthesis and biological validation of novel pyrazole derivatives with anticancer activity guided by 3D-QSAR analysis” (Bioorg Med Chem, 2012).
